Results on one molecule are retold here after ChEMBL document CHEMBL1142064, “Concentration-dependent effects of caspofungin on the metabolic activity of Aspergillus species” (2007).

Holding throughout (type): functional
The test system of experiment [1] is Aspergillus fumigatus. In words: Antifungal activity against Aspergillus fumigatus after 48 hrs. The conditions noted are these: read-out: MEC. The gist of the method:
(§1)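 Broth microdilution following CLSI M38-A in RPMI 1640 with l-glutamine, no bicarbonate, buffered to pH 7.0 with 0.165 M MOPS. Caspofungin twofold dilutions, 0.008 to 8 μg/ml final. Inoculum 2.5 × 10⁴ conidia/ml of clinical isolates. Incubation 37°C for 48 h. MEC read microscopically as the lowest concentration giving short, stubby, highly branched hyphae. Run in triplicate.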

In experiment [2] the test system is Aspergillus flavus. In words: Metabolic activity of Aspergillus flavus determined as X-MEC relative to control. The gist of the method:
(§2)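 X-MEC: lowest caspofungin concentration whose percent metabolic activity (optimized XTT, 100 μg/ml XTT, 6.25 μM menadione, 2 h, after 48 h incubation) is at or below a species-specific cutoff. Cutoffs were tested in 5% steps around the species median activity at the microscopic MEC and chosen for best ±1 dilution agreement with the microscopic MEC.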

Experiment [3] has as its system Aspergillus terreus. Description: Metabolic activity of Aspergillus terreus at 0.5 ug/ml after 2 hrs by XTT assay relative to control. The gist of the method: (§3)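 Wells from the 48 h caspofungin microdilution (0.008 to 8 μg/ml) were read right after microscopic MEC reading. XTT plus menadione was added to final 100 μg/ml XTT and 6.25 μM menadione, then incubated 2 h at 37°C and shaken. Absorbance read at 450 nm with 630 nm reference. Percent metabolic activity = background-subtracted drug well / background-subtracted drug-free control × 100. Triplicate.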
(In general: Tetrazolium assays rely on reduction of a dye to a coloured formazan, in cell work by metabolically active cells.)

Experiment [4] has as its system Aspergillus terreus. In words: Antifungal activity against Aspergillus terreus after 48 hrs. The conditions noted are these: read-out: MEC. Put shortly: as §1
The subject of experiment [5] is Aspergillus fumigatus. Description: Metabolic activity of Aspergillus fumigatus at 0.75 ug/ml after 2 hrs by XTT assay relative to control. The gist of the method: as §3
Experiment [6] concerns Aspergillus terreus. In words: Metabolic activity of Aspergillus terreus by XTT assay relative to control. Put shortly:
as §3

Experiment [7] relates to Aspergillus fumigatus. In words: Metabolic activity of Aspergillus fumigatus determined as X-MEC relative to control. Put shortly:
as §2

The test system of experiment [8] is Aspergillus terreus. Description: Metabolic activity of Aspergillus terreus at 1 ug/ml after 2 hrs by XTT assay relative to control. The gist of the method: as §3
In experiment [9] the test system is Aspergillus flavus. Description: Metabolic activity of Aspergillus flavus at 2 ug /ml after 2 hrs by XTT assay relative to control. Put shortly:
as §3

The test system of experiment [10] is Aspergillus fumigatus. In words: Metabolic activity of Aspergillus fumigatus at 8 ug/ml by XTT assay relative to control. The gist of the method:
(§4)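 Optimized XTT read-out (100 μg/ml XTT, 6.25 μM menadione, 2 h at 37°C) applied after 48 h caspofungin exposure. Percent metabolic activity in the 8 μg/ml well, calculated as background-corrected absorbance (450/630 nm) relative to the drug-free control. Compared within each species against the value at the concentration giving the lowest activity.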

For experiment [11], the system named is Aspergillus flavus. Description: Metabolic activity of Aspergillus flavus at 8 ug/ml by XTT assay relative to control. The gist of the method:
as §4

For experiment [12], the system named is Aspergillus terreus. In words: Metabolic activity of Aspergillus terreus determined as X-MEC relative to control. Put shortly: as §2
The subject of experiment [13] is Aspergillus fumigatus. Description: Metabolic activity of Aspergillus fumigatus at 0.5 ug/ml after 2 hrs by XTT assay relative to control. The gist of the method:
as §3

The subject of experiment [14] is Aspergillus flavus. In words: Metabolic activity of Aspergillus flavus at 0.25 ug /ml using after 2 hrs by XTT assay relative to control. The gist of the method: as §3
Experiment [15] relates to Aspergillus fumigatus. Description: Metabolic activity of Aspergillus fumigatus by XTT assay relative to control. Put shortly: as §3
Experiment [16] concerns Aspergillus flavus. In words: Antifungal activity against Aspergillus flavus after 48 hrs. The conditions noted are these: read-out: MEC. Put shortly: as §1
The test system of experiment [17] is Aspergillus terreus. Description: Metabolic activity of Aspergillus terreus at 8 ug/ml by XTT assay relative to control. Put shortly: as §4

Molecules are shown by their SMILES.

Turning to `CC[C@H](C)C[C@H](C)CCCCCCCCC(=O)N[C@H]1C[C@@H](O)[C@@H](NCCN)NC(=O)[C@@H]2[C@@H](O)CCN2C(=O)[C@H]([C@H](O)CCN)NC(=O)[C@H]([C@H](O)[C@@H](O)c2ccc(O)cc2)NC(=O)[C@@H]2C[C@@H](O)CN2C(=O)[C@H]([C@@H](C)O)NC1=O` [CASPOFUNGIN], the minimal effective concentration worked out at 0.5 µg/mL in experiment [1], 0.5 µg/mL in experiment [4] and 0.25 µg/mL in experiment [16]. Also, the Activity in [2] came to 40%; in experiment [3] it was 53%; in [5], 28%; in experiment [7], 60%; in experiment [8] it was 38%; in experiment [9] it was 17%. Moreover, the Activity in experiment [10] is 51%; in [11], 20%; in experiment [12] it was 65%; in experiment [13], 42%; in [14], 25%; in experiment [17], 57%. For the same molecule, the values for the MMC in [6] and in experiment [15] were 1 µg/mL and 0.75 µg/mL, respectively.
